Measured values as given in ChEMBL document CHEMBL1629431, “Synthesis and antitumor activity of some 2, 3-disubstituted quinazolin-4(3H)-ones and 4, 6- disubstituted- 1, 2, 3, 4-tetrahydroquinazolin-2H-ones” (2010).

What was measured:
Type in all cases: functional
OVCAR-8 = assay: Growth inhibition of human OVCAR8 cells at 10 uM after 48 hrs by coulter counter method; details: OVCAR-8, 48 h, read-out: GI
How it was run: (§1)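 Single high-dose NCI 60-cell-line panel screen across nine tumor subpanels. Test solutions (0.2 mL) were added in duplicate to wells holding 1.8 mL of culture at 6 × 10⁴ cells/mL. Controls got PBS and DMSO at identical dilutions. Incubation was 48 h at 37 °C in humidified 5% CO₂. Cells were diluted 10-fold in saline, Coulter-counted and dilution-corrected. Results were expressed as percent growth inhibition versus control.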

UACC-62 = assay: Growth inhibition of human UACC62 cells at 10 uM after 48 hrs by coulter counter method; details: UACC-62, 48 h, read-out: GI; how it was run: as §1
SK-MEL-28 = assay: Growth inhibition of human SK-MEL-28 cells at 10 uM after 48 hrs by coulter counter method; details: SK-MEL-28, 48 h, read-out: GI; how it was run: as §1
KM12 = assay: Growth inhibition of human KM12 cells at 10 uM after 48 hrs by coulter counter method; details: KM12, 48 h, read-out: GI; how it was run: as §1
786-0 = assay: Growth inhibition of human 786-0 cells at 10 uM after 48 hrs by coulter counter method; details: 786-0, 48 h, read-out: GI; how it was run: as §1
SNB-75 = assay: Growth inhibition of human SNB75 cells at 10 uM after 48 hrs by coulter counter method; details: SNB-75, 48 h, read-out: GI; how it was run: as §1
[1] = Growth inhibition of human Hs 578T cells at 10 uM after 48 hrs by coulter counter method; details: read-out: GI; how it was run: as §1
A549 = assay: Growth inhibition of human A549 cells at 10 uM after 48 hrs by coulter counter method; details: A549, 48 h, read-out: GI; how it was run: as §1
SK-OV-3 = assay: Growth inhibition of human SKOV3 cells at 10 uM after 48 hrs by coulter counter method; details: SK-OV-3, 48 h, read-out: GI; how it was run: as §1
NCI-H23 = assay: Growth inhibition of human NCI-H23 cells at 10 uM after 48 hrs by coulter counter method; details: NCI-H23, 48 h, read-out: GI; how it was run: as §1
COLO 205 = assay: Growth inhibition of human COLO205 cells at 10 uM after 48 hrs by coulter counter method; details: COLO 205, 48 h, read-out: GI; how it was run: as §1
SF-539 = assay: Growth inhibition of human SF539 cells at 10 uM after 48 hrs by coulter counter method; details: SF-539, 48 h, read-out: GI; how it was run: as §1
MOLT-4 = assay: Growth inhibition of human MOLT4 cells at 10 uM after 48 hrs by coulter counter method; details: MOLT-4, 48 h, read-out: GI; how it was run: as §1
MDA-MB-468 = assay: Growth inhibition of human MDA-MB-468 cells at 10 uM after 48 hrs by coulter counter method; details: MDA-MB-468, 48 h, read-out: GI; how it was run: as §1
MDA-MB-231 = assay: Growth inhibition of human MDA-MB-231 cells at 10 uM after 48 hrs by coulter counter method; details: MDA-MB-231, 48 h, read-out: GI; how it was run: as §1
PC-3 = assay: Growth inhibition of human PC3 cells at 10 uM after 48 hrs by coulter counter method; details: PC-3, 48 h, read-out: GI; how it was run: as §1
SN12C = assay: Growth inhibition of human SN12C cells at 10 uM after 48 hrs by coulter counter method; details: read-out: GI; how it was run: as §1
T47D = assay: Growth inhibition of human T47D cells at 10 uM after 48 hrs by coulter counter method; details: read-out: GI; how it was run: as §1
SF-268 = assay: Growth inhibition of human SF268 cells at 10 uM after 48 hrs by coulter counter method; details: SF-268, 48 h, read-out: GI; how it was run: as §1
HT-29 = assay: Growth inhibition of human HT-29 cells at 10 uM after 48 hrs by coulter counter method; details: HT-29, 48 h, read-out: GI; how it was run: as §1
SK-MEL-2 = assay: Growth inhibition of human SK-MEL-2 cells at 10 uM after 48 hrs by coulter counter method; details: SK-MEL-2, 48 h, read-out: GI; how it was run: as §1
HOP-92 = assay: Growth inhibition of human HOP92 cells at 10 uM after 48 hrs by coulter counter method; details: HOP-92, 48 h, read-out: GI; how it was run: as §1
HCT-116 = assay: Growth inhibition of human HCT116 cells at 10 uM after 48 hrs by coulter counter method; details: HCT-116, 48 h, read-out: GI; how it was run: as §1
BT-549 = assay: Growth inhibition of human BT549 cells at 10 uM after 48 hrs by coulter counter method; details: BT-549, 48 h, read-out: GI; how it was run: as §1
U-251 = assay: Growth inhibition of human U251 cells at 10 uM after 48 hrs by coulter counter method; details: U-251, 48 h, read-out: GI; how it was run: as §1
HL-60(TB) = assay: Growth inhibition of human HL-60(TB) cells at 10 uM after 48 hrs by coulter counter method; details: HL-60, 48 h, read-out: GI
How it was run: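 Part of the NCI 60-cell-line single-high-dose panel. Cells were seeded at 6 × 10⁴ cells/mL with test solution in duplicate wells, alongside PBS/DMSO controls at identical dilutions. Plates were held 48 h at 37 °C in a humidified 5% CO₂ incubator. Cells were then diluted 10-fold in saline and counted by Coulter counter, with counts corrected for dilution. Results are percent growth of treated cells, reported as GI %.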

OVCAR-4 = assay: Growth inhibition of human OVCAR4 cells at 10 uM after 48 hrs by coulter counter method; details: OVCAR-4, 48 h, read-out: GI; how it was run: as §1
K562 = assay: Growth inhibition of human K562 cells at 10 uM after 48 hrs by coulter counter method; details: K562, 48 h, read-out: GI; how it was run: as §1
IGROV-1 = assay: Growth inhibition of human IGROV1 cells at 10 uM after 48 hrs by coulter counter method; details: IGROV-1, 48 h, read-out: GI; how it was run: as §1
NCI-H522 = assay: Growth inhibition of human NCI-H522 cells at 10 uM after 48 hrs by coulter counter method; details: NCI-H522, 48 h, read-out: GI; how it was run: as §1
M14 = assay: Growth inhibition of human M14 cells at 10 uM after 48 hrs by coulter counter method; details: M14, 48 h, read-out: GI; how it was run: as §1
CAKI-1 = assay: Growth inhibition of human Caki1 cells at 10 uM after 48 hrs by coulter counter method; details: CAKI-1, 48 h, read-out: GI; how it was run: as §1
UO-31 = assay: Growth inhibition of human UO31 cells at 10 uM after 48 hrs by coulter counter method; details: UO-31, 48 h, read-out: GI; how it was run: as §1
MCF7 = assay: Growth inhibition of human MCF7 cells at 10 uM after 48 hrs by coulter counter method; details: MCF7, 48 h, read-out: GI; how it was run: as §1
NCI-H226 = assay: Growth inhibition of human NCI-H226 cells at 10 uM after 48 hrs by coulter counter method; details: NCI-H226, 48 h, read-out: GI; how it was run: as §1
CCRF-CEM = assay: Growth inhibition of human CCRF-CEM cells at 10 uM after 48 hrs by coulter counter method; details: read-out: GI; how it was run: as §1

| Structure (SMILES) | inhibition of growth at 10 µM (OVCAR-8) [%] | inhibition of growth at 10 µM (UACC-62) [%] | inhibition of growth at 10 µM (SK-MEL-28) [%] | inhibition of growth at 10 µM (KM12) [%] | inhibition of growth at 10 µM (786-0) [%] | inhibition of growth at 10 µM (SNB-75) [%] | inhibition of growth at 10 µM [1] [%] | inhibition of growth at 10 µM (A549) [%] | inhibition of growth at 10 µM (SK-OV-3) [%] | inhibition of growth at 10 µM (NCI-H23) [%] | inhibition of growth at 10 µM (SF-539) [%] | inhibition of growth at 10 µM (MDA-MB-468) [%] | inhibition of growth at 10 µM (MDA-MB-231) [%] | inhibition of growth at 10 µM (PC-3) [%] | inhibition of growth at 10 µM (SN12C) [%] | inhibition of growth at 10 µM (T47D) [%] | inhibition of growth at 10 µM (SF-268) [%] | inhibition of growth at 10 µM (HT-29) [%] | inhibition of growth at 10 µM (SK-MEL-2) [%] | inhibition of growth at 10 µM (HCT-116) [%] | other results |
| --- | --- | --- | --- | --- | --- | --- | --- | --- | --- | --- | --- | --- | --- | --- | --- | --- | --- | --- | --- | --- | --- |
| O=c1c2ccccc2nc(-n2ccnc2)n1-c1ccc(Cl)cc1 | 30 | 30 | 30 | 30 | 30 | 30 | 30 | 30 | 30 | 30 | 30 | 30 | 30 | 40.3 | 30 | 39 | 30 | 30 | 30 | 30 | inhibition of growth at 10 µM (COLO 205): 30%; inhibition of growth at 10 µM (MOLT-4): 47.7%; inhibition of growth at 10 µM (HOP-92): 30%; inhibition of growth at 10 µM (BT-549): 30%; inhibition of growth at 10 µM (U-251): 30%; inhibition of growth at 10 µM (HL-60(TB)): 30%; inhibition of growth at 10 µM (OVCAR-4): 30%; inhibition of growth at 10 µM (K562): 37.1%; inhibition of growth at 10 µM (IGROV-1): 30%; inhibition of growth at 10 µM (NCI-H522): 30%; inhibition of growth at 10 µM (M14): 30%; inhibition of growth at 10 µM (CAKI-1): 30%; inhibition of growth at 10 µM (UO-31): 30%; inhibition of growth at 10 µM (MCF7): 30%; inhibition of growth at 10 µM (NCI-H226): 30% |
| O=c1c2ccccc2nc(-n2ccnc2)n1-c1ccccc1 | 30 | 30 | 30 | 30 | 30 | 30 | 30 | 30 | 30 | 30 | 30 | 30 | 30 | 30 | 30 | 30 | 30 | 30 | 30 | 30 | inhibition of growth at 10 µM (CCRF-CEM): 30%; inhibition of growth at 10 µM (MOLT-4): 30%; inhibition of growth at 10 µM (HOP-92): 76.6%; inhibition of growth at 10 µM (BT-549): 30%; inhibition of growth at 10 µM (U-251): 30%; inhibition of growth at 10 µM (HL-60(TB)): 30%; inhibition of growth at 10 µM (OVCAR-4): 30%; inhibition of growth at 10 µM (K562): 30%; inhibition of growth at 10 µM (NCI-H522): 30%; inhibition of growth at 10 µM (M14): 30%; inhibition of growth at 10 µM (CAKI-1): 30%; inhibition of growth at 10 µM (UO-31): 30%; inhibition of growth at 10 µM (MCF7): 30%; inhibition of growth at 10 µM (NCI-H226): 30% |
| COc1ccc(-n2c(-n3ccnc3)nc3ccccc3c2=O)cc1 | 30 | 30 | 30 | 30 | 30 | 30 | 30 | 30 | 30 | 30 | 30 | 30 | 30 | 30 | 30 | 30 | 30 | 30 | 30 | 30 | inhibition of growth at 10 µM (CCRF-CEM): 30%; inhibition of growth at 10 µM (COLO 205): 30%; inhibition of growth at 10 µM (BT-549): 30%; inhibition of growth at 10 µM (U-251): 30%; inhibition of growth at 10 µM (HL-60(TB)): 30%; inhibition of growth at 10 µM (OVCAR-4): 30%; inhibition of growth at 10 µM (K562): 30.8%; inhibition of growth at 10 µM (IGROV-1): 30%; inhibition of growth at 10 µM (NCI-H522): 30%; inhibition of growth at 10 µM (M14): 30%; inhibition of growth at 10 µM (CAKI-1): 30%; inhibition of growth at 10 µM (UO-31): 30%; inhibition of growth at 10 µM (MCF7): 30%; inhibition of growth at 10 µM (NCI-H226): 30% |
